ChEMBL document CHEMBL4138137, “Discovery of Novel 5-(Piperazine-1-carbonyl)pyridin-2(1H)-one Derivatives as Orally eIF4A3-Selective Inhibitors” (ACS Med Chem Lett, 2017)
In brackets after ≈: the same amount, converted by molar mass.

Experiments:
[1] = biological target: Eukaryotic initiation factor 4A-III (Homo sapiens, UniProt P38919); assay: Inhibition of MLN51-induced full length recombinant human N-terminal His6/SUMO-tagged eIF4A3 RNA dependent ATPase activity expressed in Escherichia coli BL21(DE3) using single stranded poly(U) RNA as substrate after 30 mins by ADP-Glo luminescence assay
Chain of Eukaryotic initiation factor 4A-III (P38919 whole entry): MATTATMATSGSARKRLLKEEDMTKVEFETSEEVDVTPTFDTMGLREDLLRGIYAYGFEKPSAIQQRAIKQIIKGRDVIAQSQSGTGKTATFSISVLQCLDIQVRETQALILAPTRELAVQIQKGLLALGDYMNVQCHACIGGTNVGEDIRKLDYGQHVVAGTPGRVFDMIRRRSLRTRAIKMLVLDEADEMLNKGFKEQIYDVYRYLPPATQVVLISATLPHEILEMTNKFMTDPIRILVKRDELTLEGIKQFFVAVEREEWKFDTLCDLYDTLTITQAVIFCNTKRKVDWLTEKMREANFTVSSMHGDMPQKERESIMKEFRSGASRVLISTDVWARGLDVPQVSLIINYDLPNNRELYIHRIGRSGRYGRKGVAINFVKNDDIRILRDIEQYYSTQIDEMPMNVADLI
Method in brief: (§1)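 IC50 reported as the mean of duplicate experiments with 95% confidence intervals.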

[2] = Solubility of the compound at pH 6.8; type: physicochemical; details: buffer
Method in brief: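 Solubility measured at pH 6.8.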

[3] = Metabolic stability in mouse microsomes; type: ADME, Microsome; details: read-out: Stability
Method in brief: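 Metabolic stability measured in mouse liver microsomes, expressed in μL/min/mg.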

[4] = AUC (0 to 8 hrs) in ICR mouse at 1 mg/kg, po administered as cassette dose; type: ADME, organism-based; design: dose 1 mg/kg, time < 8 hr, route oral; details: in vivo
Method in brief: (§2)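 Cassette PK in male ICR mice, n = 3; dosed i.v. at 0.1 mg/kg and p.o. at 1 mg/kg. AUC taken over 0 to 8 h after oral dosing; bioavailability derived from the oral and i.v. exposures.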

[5] = Oral bioavailability in ICR mouse at 1 mg/kg administered as cassette dose; type: ADME, organism-based; details: in vivo; method in brief: as §2
HCT-116 [6] = assay: Growth inhibition of human HCT116 cells after 3 days by CellTiter-Glo luminescence assay; type: functional; details: HCT-116, 72 h
Method in brief: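 HCT-116 cells exposed to compound for 72 h; growth read as intracellular ATP amount. GI50 derived by curve fitting. Data representative of three independent experiments.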

[7] = biological target: MDR1 (ABCB1, P-glycoprotein) (Homo sapiens, UniProt P08183); assay: Substrate activity at MDR1 (unknown origin) assessed as efflux ratio of permeability; type: ADME; details: not told
Chain of MDR1 (ABCB1, P-glycoprotein) (P08183 whole entry): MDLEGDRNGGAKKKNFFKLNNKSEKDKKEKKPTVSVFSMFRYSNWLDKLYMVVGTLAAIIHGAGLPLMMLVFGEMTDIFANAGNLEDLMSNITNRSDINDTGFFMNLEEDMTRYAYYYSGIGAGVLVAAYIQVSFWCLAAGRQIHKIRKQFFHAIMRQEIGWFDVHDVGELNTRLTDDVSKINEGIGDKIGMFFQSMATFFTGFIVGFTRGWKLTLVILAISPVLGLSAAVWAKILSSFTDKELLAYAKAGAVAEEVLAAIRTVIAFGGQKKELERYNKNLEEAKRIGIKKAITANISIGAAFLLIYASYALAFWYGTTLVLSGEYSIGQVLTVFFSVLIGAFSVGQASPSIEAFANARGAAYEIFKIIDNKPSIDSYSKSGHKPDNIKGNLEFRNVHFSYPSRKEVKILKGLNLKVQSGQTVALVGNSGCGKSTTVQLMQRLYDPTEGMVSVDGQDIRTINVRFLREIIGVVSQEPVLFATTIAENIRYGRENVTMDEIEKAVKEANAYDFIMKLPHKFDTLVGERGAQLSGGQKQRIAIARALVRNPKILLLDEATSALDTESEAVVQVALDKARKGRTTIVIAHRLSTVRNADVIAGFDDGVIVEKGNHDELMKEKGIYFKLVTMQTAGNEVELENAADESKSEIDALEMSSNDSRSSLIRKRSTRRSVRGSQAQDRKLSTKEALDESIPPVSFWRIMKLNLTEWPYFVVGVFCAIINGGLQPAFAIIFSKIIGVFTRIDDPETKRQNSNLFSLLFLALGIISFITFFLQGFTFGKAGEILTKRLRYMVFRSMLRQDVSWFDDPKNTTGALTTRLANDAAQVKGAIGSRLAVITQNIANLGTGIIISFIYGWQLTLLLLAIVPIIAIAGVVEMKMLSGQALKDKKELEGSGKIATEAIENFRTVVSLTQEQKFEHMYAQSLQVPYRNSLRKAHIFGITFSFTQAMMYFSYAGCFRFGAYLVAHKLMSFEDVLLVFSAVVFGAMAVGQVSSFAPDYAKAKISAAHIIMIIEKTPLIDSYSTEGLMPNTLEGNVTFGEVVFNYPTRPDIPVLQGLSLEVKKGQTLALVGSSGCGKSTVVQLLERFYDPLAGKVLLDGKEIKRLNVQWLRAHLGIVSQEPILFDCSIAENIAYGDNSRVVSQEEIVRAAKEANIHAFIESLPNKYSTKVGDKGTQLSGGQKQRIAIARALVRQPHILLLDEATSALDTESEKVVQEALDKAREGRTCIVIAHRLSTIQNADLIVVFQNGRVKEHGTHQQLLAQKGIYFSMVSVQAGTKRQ
Method in brief: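 Efflux ratio measured in vitro in an MDR1-overexpressing cell line.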

[8] = biological target: Eukaryotic initiation factor 4A-I (Homo sapiens, UniProt P60842); assay: Inhibition of eIF4G-induced full length recombinant human N-terminal His6/SUMO-tagged eIF4A1 RNA dependent ATPase activity expressed in Escherichia coli BL21(DE3) using single stranded poly(U) RNA as substrate after 40 mins by ADP-Glo luminescence assay; method in brief: as §1
Chain of Eukaryotic initiation factor 4A-I (P60842 whole entry): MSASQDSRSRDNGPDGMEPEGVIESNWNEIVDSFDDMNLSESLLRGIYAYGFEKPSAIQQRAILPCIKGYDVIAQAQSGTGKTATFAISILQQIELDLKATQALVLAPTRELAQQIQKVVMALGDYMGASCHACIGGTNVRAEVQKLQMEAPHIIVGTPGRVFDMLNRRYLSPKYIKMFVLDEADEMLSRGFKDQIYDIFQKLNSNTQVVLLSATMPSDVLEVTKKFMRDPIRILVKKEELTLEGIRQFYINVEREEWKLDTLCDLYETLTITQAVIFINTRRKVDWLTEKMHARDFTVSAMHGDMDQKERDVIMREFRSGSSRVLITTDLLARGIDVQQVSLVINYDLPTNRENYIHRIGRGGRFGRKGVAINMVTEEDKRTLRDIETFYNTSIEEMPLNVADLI

[9] = biological target: Eukaryotic initiation factor 4A-II (Homo sapiens, UniProt Q14240); assay: Inhibition of eIF4G-induced full length recombinant human N-terminal His6/SUMO-tagged eIF4A2 RNA dependent ATPase activity using single stranded poly(U) RNA as substrate after 40 mins by ADP-Glo luminescence assay; method in brief: as §1
Chain of Eukaryotic initiation factor 4A-II (Q14240 whole entry): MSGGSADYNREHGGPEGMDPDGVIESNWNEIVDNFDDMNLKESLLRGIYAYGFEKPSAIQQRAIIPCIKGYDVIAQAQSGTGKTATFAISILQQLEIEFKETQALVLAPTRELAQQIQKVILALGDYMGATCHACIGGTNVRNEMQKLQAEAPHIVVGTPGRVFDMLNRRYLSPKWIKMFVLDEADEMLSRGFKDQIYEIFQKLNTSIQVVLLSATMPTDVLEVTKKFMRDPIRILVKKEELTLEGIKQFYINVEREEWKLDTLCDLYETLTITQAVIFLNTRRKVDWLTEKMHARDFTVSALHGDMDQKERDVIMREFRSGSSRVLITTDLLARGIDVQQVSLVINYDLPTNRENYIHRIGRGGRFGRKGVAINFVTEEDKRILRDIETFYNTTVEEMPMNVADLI

[10] = biological target: U5 small nuclear ribonucleoprotein 200 kDa helicase (Homo sapiens, UniProt O75643); assay: Inhibition of human recombinant N-terminal full length His-tagged BRR2 RNA dependent ATPase activity expressed in baculovirus infected Sf9 insect cells using single stranded poly(U) RNA as substrate after 30 mins by ADP-Glo luminescence assay; method in brief: as §1
Chain of U5 small nuclear ribonucleoprotein 200 kDa helicase (O75643 whole entry): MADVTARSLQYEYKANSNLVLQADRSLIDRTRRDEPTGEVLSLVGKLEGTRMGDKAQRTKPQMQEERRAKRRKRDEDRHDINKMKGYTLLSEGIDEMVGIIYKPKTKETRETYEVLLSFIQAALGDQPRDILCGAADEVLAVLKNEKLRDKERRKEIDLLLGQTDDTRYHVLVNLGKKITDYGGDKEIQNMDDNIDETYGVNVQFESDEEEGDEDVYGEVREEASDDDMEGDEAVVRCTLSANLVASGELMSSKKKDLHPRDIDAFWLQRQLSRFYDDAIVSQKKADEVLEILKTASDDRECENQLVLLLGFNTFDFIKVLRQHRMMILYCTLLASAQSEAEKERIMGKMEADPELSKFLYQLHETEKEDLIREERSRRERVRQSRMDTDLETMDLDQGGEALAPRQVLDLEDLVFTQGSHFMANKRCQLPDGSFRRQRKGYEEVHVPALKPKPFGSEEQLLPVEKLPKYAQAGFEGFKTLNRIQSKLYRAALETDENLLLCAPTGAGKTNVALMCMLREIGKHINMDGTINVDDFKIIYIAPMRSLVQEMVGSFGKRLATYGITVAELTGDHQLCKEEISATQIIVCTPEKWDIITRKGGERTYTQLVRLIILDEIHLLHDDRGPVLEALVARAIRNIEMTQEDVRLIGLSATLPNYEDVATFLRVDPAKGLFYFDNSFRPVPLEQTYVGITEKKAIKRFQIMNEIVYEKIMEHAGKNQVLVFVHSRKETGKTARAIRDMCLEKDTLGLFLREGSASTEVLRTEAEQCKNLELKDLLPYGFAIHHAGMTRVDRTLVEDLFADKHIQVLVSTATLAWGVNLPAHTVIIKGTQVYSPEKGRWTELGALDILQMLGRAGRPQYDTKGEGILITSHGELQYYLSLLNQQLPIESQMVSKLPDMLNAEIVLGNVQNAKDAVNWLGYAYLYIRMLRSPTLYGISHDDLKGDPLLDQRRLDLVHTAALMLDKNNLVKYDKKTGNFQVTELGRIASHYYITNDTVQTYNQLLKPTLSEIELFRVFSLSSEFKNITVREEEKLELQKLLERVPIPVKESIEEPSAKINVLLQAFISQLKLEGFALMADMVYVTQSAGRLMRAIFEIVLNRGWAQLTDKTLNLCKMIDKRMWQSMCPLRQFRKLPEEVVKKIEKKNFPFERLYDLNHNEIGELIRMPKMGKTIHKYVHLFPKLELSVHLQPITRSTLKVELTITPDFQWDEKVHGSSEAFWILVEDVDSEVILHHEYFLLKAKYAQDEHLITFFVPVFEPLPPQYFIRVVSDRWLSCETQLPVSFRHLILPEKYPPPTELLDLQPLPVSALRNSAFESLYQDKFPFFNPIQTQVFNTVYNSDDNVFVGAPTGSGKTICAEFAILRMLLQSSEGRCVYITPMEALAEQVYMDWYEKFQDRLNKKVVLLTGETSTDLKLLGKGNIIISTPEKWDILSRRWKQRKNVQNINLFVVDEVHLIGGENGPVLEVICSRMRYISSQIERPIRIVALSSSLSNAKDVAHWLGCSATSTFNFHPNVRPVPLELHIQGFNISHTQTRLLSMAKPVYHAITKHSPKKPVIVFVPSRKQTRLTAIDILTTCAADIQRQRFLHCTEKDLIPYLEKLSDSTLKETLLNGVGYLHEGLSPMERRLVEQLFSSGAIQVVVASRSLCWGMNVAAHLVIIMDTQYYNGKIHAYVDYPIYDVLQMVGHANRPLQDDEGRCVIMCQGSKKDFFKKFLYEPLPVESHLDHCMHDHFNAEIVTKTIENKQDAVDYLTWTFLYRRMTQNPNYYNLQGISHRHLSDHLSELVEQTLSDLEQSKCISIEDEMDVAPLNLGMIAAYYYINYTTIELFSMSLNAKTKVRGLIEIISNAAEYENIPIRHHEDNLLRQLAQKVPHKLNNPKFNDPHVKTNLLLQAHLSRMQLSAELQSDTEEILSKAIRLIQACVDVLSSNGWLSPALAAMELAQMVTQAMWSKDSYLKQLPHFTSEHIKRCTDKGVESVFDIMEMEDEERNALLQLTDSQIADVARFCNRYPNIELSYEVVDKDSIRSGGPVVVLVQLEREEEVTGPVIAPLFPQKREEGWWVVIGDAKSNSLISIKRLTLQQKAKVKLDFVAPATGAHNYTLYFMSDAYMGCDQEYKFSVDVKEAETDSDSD

[11] = biological target: T1, ATP-dependent RNA helicase DHX29 (Homo sapiens, UniProt Q7Z478); assay: Inhibition of human recombinant N-terminal full length FLAG-His-tagged DHX29 RNA dependent ATPase activity expressed in baculovirus infected Sf9 insect cells using single stranded poly(U) RNA as substrate after 30 mins by ADP-Glo luminescence assay; method in brief: as §1
T1 sequence (Q7Z478 whole entry): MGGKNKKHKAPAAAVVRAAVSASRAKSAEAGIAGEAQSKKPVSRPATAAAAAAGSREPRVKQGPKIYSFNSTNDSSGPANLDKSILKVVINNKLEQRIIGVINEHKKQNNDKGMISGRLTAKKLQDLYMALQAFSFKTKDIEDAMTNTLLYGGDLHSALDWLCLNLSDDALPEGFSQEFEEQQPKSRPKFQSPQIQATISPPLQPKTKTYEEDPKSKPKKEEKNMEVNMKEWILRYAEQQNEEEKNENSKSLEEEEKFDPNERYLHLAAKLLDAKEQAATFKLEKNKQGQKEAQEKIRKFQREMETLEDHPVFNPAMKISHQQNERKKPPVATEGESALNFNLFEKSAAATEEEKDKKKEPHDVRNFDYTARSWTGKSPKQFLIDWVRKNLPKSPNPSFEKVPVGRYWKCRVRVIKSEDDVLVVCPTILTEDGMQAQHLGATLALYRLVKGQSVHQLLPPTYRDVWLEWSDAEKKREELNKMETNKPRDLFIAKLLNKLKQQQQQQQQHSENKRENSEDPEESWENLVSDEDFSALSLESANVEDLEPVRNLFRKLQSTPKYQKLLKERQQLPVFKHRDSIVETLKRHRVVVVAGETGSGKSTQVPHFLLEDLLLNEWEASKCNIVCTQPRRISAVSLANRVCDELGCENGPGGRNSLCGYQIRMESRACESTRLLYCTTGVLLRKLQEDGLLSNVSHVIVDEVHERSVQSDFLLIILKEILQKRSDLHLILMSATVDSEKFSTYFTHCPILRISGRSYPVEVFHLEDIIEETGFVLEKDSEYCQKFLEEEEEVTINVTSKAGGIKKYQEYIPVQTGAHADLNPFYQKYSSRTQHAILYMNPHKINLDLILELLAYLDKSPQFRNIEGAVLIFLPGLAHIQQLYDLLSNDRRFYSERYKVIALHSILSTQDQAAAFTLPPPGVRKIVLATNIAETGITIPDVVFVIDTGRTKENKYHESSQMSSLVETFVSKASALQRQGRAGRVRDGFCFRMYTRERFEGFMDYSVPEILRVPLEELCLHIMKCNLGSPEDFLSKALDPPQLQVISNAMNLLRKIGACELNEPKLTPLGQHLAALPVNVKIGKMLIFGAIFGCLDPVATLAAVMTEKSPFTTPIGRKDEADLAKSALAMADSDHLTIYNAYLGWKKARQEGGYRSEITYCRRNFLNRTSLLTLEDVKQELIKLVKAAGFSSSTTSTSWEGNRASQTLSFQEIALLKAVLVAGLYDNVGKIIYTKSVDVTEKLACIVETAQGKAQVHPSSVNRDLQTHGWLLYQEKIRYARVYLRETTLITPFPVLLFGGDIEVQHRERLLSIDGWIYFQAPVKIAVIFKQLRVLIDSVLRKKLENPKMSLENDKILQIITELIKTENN

Homo sapiens [12] = species: Homo sapiens; assay: Inhibition of NMD in human HCT116 cells assessed as upregulation of SC35 1.6 kb mRNA expression level at 1 uM after 6 hrs by qPCR analysis relative to control; type: cell-based
Method in brief: (§3)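 HCT-116 colorectal carcinoma cells treated for 6 h at 1, 3 or 10 μM. SC35 1.6 kb mRNA level expressed as fold change relative to control. Data representative of three independent experiments.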

Homo sapiens [13] = species: Homo sapiens; assay: Inhibition of NMD in human HCT116 cells assessed as upregulation of SC35 1.6 kb mRNA expression level at 3 uM after 6 hrs by qPCR analysis relative to control; type: cell-based; method in brief: as §3
Homo sapiens [14] = species: Homo sapiens; assay: Inhibition of NMD in human HCT116 cells assessed as upregulation of SC35 1.6 kb mRNA expression level at 10 uM after 6 hrs by qPCR analysis relative to control; type: cell-based; method in brief: as §3
Mus musculus [15] = assay: In vivo inhibition of NMD in BALB/cA Jc1 nude mouse xenografted with human HCT116 cells assessed as upregulation of SC35 1.6 kb mRNA expression level in tumor at 100 mg/kg, po administered as single dose measured after 4 hrs by qPCR analysis relative to control; type: functional
Method in brief: (§4)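 HCT-116 xenograft mice given a single oral dose of 100 mg/kg in a solubilizing formulation. Tumour SC35 1.6 kb mRNA expression measured at 4, 8 and 24 h after dosing.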

Mus musculus [16] = assay: In vivo inhibition of NMD in BALB/cA Jc1 nude mouse xenografted with human HCT116 cells assessed as upregulation of SC35 1.6 kb mRNA expression level in tumor at 100 mg/kg, po administered as single dose measured after 8 hrs by qPCR analysis relative to control; type: functional; method in brief: as §4
Mus musculus [17] = assay: In vivo inhibition of NMD in BALB/cA Jc1 nude mouse xenografted with human HCT116 cells assessed as upregulation of SC35 1.6 kb mRNA expression level in tumor at 100 mg/kg, po administered as single dose measured after 24 hrs by qPCR analysis relative to control; type: functional; method in brief: as §4
HCT-116 [18] = assay: Antitumor activity against human HCT116 cells xenografted in BALB/cA Jc1 nude mouse assessed as reduction in tumor volume at 100 mg/kg, po bid administered for 14 days measured twice per week relative to control; type: functional
Method in brief: (§5)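 HCT-116 xenograft mice dosed orally at 100 mg/kg twice daily for 14 days in a solubilizing formulation. Efficacy expressed as T/C versus a vehicle group, with Dunnett's test; body weight change monitored over the study.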

Mus musculus [19] = assay: Toxicity in BALB/cA Jc1 nude mouse xenografted with human HCT116 cells assessed as reduction in body weight at 100 mg/kg, po bid administered for 14 days measured twice per week; type: organism-based; design: scale not given: the % may be the effect or the level left; details: in vivo, 336 h; method in brief: as §5

IC50 [1] [nM]	solubility [2] [µg/mL]	microsomal CLint [3] [µL/min/mg]	AUC(0-t) at 8 h [4] [ng·h/mL]	bioavailability [5] [%]	Compound	further results
280	3.8 (≈ 6.29 µM)	207	55.9	11.4	O=C(c1cnn2cc(Br)ccc12)N1CCN(C(=O)c2ccc(Br)cn2)[C@@H](c2ccc(Cl)cc2)C1	–
2700	3.2 (≈ 5.98 µM)	143	129	19.7	O=C(c1ccnc2ccccc12)N1CCN(C(=O)c2ccc(Br)cc2)[C@@H](c2ccc(Cl)cc2)C1	–
420	–	–	–	–	O=C(c1c[nH]c(=O)c(-c2ccccc2Cl)c1)N1CCN(C(=O)c2ccc(Cl)cc2)C(c2ccc(Cl)cc2)C1 (configuration not stated)	–
290	11 (≈ 20 µM)	16	97.3	9.6	O=C(c1c[nH]c(=O)c2ccccc12)N1CCN(C(=O)c2ccc(Br)cc2)[C@@H](c2ccc(Cl)cc2)C1	–
410	–	–	–	–	O=C(c1c[nH]c(=O)c(-c2ccccc2)c1)N1CCN(C(=O)c2ccc(Cl)cc2)C(c2ccc(Cl)cc2)C1 (configuration not stated)	–
290	–	–	–	–	O=C(c1c[nH]c(=O)c(-c2cccc(Cl)c2)c1)N1CCN(C(=O)c2ccc(Cl)cc2)C(c2ccc(Cl)cc2)C1 (configuration not stated)	–
700	–	–	–	–	O=C(c1c[nH]c(=O)c(-c2cccc(C(F)(F)F)c2)c1)N1CCN(C(=O)c2ccc(Cl)cc2)C(c2ccc(Cl)cc2)C1 (configuration not stated)	–
–	0.46 (≈ 0.763 µM)	227	9	5.7	O=C(c1cnn2cc(Br)ccc12)N1CCN(C(=O)c2ccc(Br)cc2)[C@@H](c2ccc(Cl)cc2)C1	GI50 (HCT-116 [6]): 3060 nM; efflux ratio [7]: 0.9
490	–	–	–	–	CS(=O)(=O)c1cccc(-c2cc(C(=O)N3CCN(C(=O)c4ccc(Cl)cc4)C(c4ccc(Cl)cc4)C3)c[nH]c2=O)c1 (configuration not stated)	–
100	12 (≈ 19.5 µM)	6	147	16.1	Cn1cc(C(=O)N2CCN(C(=O)c3ccc(Br)cn3)[C@@H](c3ccc(Cl)cc3)C2)cc(-c2cccc(C#N)c2)c1=O	IC50 [8]: > 100000 nM; IC50 [9]: > 100000 nM; IC50 [10]: > 100000 nM; IC50 [11]: > 100000 nM; fold change (FC) (Homo sapiens [12]): 2.17; fold change (FC) (Homo sapiens [13]): 8.41; fold change (FC) (Homo sapiens [14]): 19.1; GI50 (HCT-116 [6]): 1340 nM; fold change (FC) (Mus musculus [15]): 4; fold change (FC) (Mus musculus [16]): 2.5; fold change (FC) (Mus musculus [17]): 1.2; T/C (HCT-116 [18]): 54%; Activity (Mus musculus [19]): < 5%; efflux ratio [7]: 25
1300	–	–	–	–	O=C(c1c[nH]c(=O)c2ccccc12)N1CCN(C(=O)c2ccc(Cl)cc2)C(c2ccc(Cl)cc2)C1 (configuration not stated)	–
190	–	–	–	–	N#Cc1cccc(-c2cc(C(=O)N3CCN(C(=O)c4ccc(Cl)cc4)C(c4ccc(Cl)cc4)C3)c[nH]c2=O)c1 (configuration not stated)	–
1600	5.1 (≈ 9.54 µM)	202	1.5	0.4	O=C(c1cncc2ccccc12)N1CCN(C(=O)c2ccc(Br)cc2)[C@@H](c2ccc(Cl)cc2)C1	–
1100	–	–	–	–	O=C(c1c[nH]c(=O)c(-c2ccc(Cl)cc2)c1)N1CCN(C(=O)c2ccc(Cl)cc2)C(c2ccc(Cl)cc2)C1 (configuration not stated)	–
50	2.4 (≈ 3.98 µM)	113	–	–	N#Cc1cccc(-c2cc(C(=O)N3CCN(C(=O)c4ccc(Br)cn4)[C@@H](c4ccc(Cl)cc4)C3)c[nH]c2=O)c1	efflux ratio [7]: 35
